This is a sample that favours compounds with a hit; in the whole collection about 12% have one here.
Diaphorase inh – counter-screen for diaphorase-based assays: diaphorase inhibitors and chemical oxidizers; diaphorase resazurin-to-resorufin fluorescence, NADH, 16 min; bacterial (C. kluyveri) enzyme, not human; inhibition, % at 20 µM; actives 0.69% (n = 190,000); AID 1217;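 active = primary screen inhibition at 20 µM above a set limit, cut at about 50% in these data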;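 note: plate controls were DMSO with full reaction for no effect and wells lacking NADH for full effect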
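Assay system: diaphorase enzyme from Clostridium kluyveri; Input: enzyme working solution with 0.14 U/mL diaphorase; Timing: 16 min at room temperature; Technique: resorufin fluorescence, excitation 544 nm, emission 590 nm; Benchmarks: positive control minus NADH, DMSO neutral control.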
WT yeast gro inh – growth inhibition of WT yeast, mitochondrial fusion screen; inhibition, % at 10 µM; AID 1362; actives 2.1% (n = 190,000); mitochondrial fusion phenotypic screen, WT strain; in the data active = inhibition above about 58%; tested in S. cerevisiae
KCC2 mod – modulates chloride dependent transport by human KCC2 | actives 2.2% (n = 190,000) | KCC2 cells, thallium flux FluoZin-2 fluorescence | Q9H2X9 | AID 1456 | B-score of Tl+ flux slope (higher = more flux/activation; lower = inhibition) at 10 µM;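 active = thallium flux slope and its plate-corrected score both differing from the plate sample mean at a set confidence after two filtering rounds, in either direction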;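 note: slope of fluorescence scaled to starting intensity during 10 to 20 s after thallium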
Target sequence (Q9H2X9 whole entry, looked up): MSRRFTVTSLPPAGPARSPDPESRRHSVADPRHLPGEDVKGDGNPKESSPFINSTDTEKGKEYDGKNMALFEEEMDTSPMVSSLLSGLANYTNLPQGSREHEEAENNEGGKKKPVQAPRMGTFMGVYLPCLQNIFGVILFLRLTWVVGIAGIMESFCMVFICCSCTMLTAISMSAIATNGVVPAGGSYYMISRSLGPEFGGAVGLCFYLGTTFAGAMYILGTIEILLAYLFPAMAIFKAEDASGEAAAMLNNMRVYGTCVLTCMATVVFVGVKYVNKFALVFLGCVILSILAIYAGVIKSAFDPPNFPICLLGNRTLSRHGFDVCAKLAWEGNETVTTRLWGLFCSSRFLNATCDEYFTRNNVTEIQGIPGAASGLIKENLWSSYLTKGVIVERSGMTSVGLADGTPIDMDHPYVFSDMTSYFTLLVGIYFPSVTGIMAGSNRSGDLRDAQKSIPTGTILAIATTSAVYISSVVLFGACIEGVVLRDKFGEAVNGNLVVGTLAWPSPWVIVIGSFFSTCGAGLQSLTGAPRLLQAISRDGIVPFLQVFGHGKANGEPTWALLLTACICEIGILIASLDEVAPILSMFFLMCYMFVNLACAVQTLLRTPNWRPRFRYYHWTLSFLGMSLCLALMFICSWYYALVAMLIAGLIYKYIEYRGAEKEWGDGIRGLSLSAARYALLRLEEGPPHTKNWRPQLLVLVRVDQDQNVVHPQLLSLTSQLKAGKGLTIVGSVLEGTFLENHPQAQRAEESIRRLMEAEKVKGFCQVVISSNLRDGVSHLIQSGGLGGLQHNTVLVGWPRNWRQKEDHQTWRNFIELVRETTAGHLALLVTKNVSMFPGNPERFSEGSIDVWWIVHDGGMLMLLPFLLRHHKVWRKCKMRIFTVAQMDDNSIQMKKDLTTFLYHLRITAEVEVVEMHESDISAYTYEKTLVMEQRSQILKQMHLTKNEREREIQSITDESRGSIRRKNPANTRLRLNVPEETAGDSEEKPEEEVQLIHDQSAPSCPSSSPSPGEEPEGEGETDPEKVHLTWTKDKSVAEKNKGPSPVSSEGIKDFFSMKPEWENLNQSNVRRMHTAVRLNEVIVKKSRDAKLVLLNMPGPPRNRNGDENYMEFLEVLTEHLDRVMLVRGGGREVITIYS
Diaph act CS – activates diaphorase or chemically reduces, flagging diaphorase assay artifacts. Diaphorase/resazurin coupled assay, resorufin fluorescence, 16 min; hits give high values; 1 = vehicle wells, 0 = NADH-free wells. activation factor at 20 µM. actives 0.005% (n = 190,000);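 active = diaphorase activity raised at least twofold by the compound at 20 µM; inactive = activation factor below 2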
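System – purified diaphorase enzyme from Clostridium kluyveri · Input – enzyme 0.07 U/mL final · Also added – final NADH 0.114 mM, resazurin 0.1 mM · Measured by – fluorescence of resorufin, 544 nm excitation, 590 nm emission · Timing – 16 min enzyme reaction, ambient temperature · Measure – resorufin increase flagging diaphorase activators or reducers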
ROMK mod – human ROMK K+ channel modulation, primary screen; B-score at 10 µM; Tet-inducible ROMK, thallium flux fluorescence; actives lie on both sides; AID 1918; actives 2% (n = 130,000); P48048;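 active = signal ratio slope over the read window, or its plate-corrected B-score, at least 3 SD from the plate mean, either direction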;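 note: B-score of the F/F0 ratio slope over 7 to 12 s after thallium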
L major viab – inhibitors of Leishmania major promastigote growth | Leishmania major promastigotes, resazurin fluorescence viability | AID 1063 | inhibition, % at 10 µM | actives 9% (n = 200,000); in the data active = inhibition above about 50%;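 note: promastigotes grown with compound for 44 hours at 28 °C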
ROMK retest – retested hit modulating human ROMK potassium channel. shares compounds with ROMK mod. ROMK thallium flux, fluorescence ratio; hits give low values. normalized thallium flux (F/F0 slope) at 10 µM. actives 54% (n = 3,000);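 active = Flux at 10 µM at least 3 SD below or above vehicle control mean in one or both replicates; inconclusive = no clear call, values can overlap the other calls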
Numbers without * were called inactive; ? = inconclusive; . = not tested or not shown.

SMILES	Diaphorase inh	WT yeast gro inh	KCC2 mod	Diaph act CS	ROMK mod	L major viab	ROMK retest
CCCCNC(=O)CNC(=S)N(Cc1ccccc1)Cc1cccnc1	0	4	0.5	1	-0.74	16	.
N#CC1=C(N)C(C#N)(C#N)C(c2cccnc2)C2COCC=C12 (stereo not given)	.	27	0.58	.	-6.1*	7	0.057*
NC(=O)[C@@H]1CCCN1Cc1nc(-c2cccs2)no1	19	-1	0.89	0.8	1.3	-4	.
COc1ccccc1NC(=O)COn1nnc2ccc(S(=O)(=O)N3CCOCC3)cc21	11	0	-0.14	0.9	1.1	7	.
O=c1c(Cc2ccccc2)c(O)c2cccc3c4c(n1c23)CCCC4	.	.	-2.4	.	3.8*	.	?
CCn1c2ccccc2c2cc(NC(=O)c3ccccc3[N+](=O)[O-])ccc21	15	7	-0.027	0.8	.	-4	.
COc1ccc(/C=N/NC(=O)c2[nH]ncc2Br)c(OC)c1	11	15	.	0.9	.	-4	.
CC1=CN2C(=N)/C(=C\c3cn(CCCOc4ccccc4)c4ccccc34)C(=O)N=C2S1	-1	7	-0.37	1	.	5	.
Cc1cc2oc(=O)cc(CSc3nc(N)cc(N)n3)c2cc1C	14	-2	-0.19	0.9	-0.22	8	.
CCOc1ccc(CNc2cccc(SC)c2)cc1	.	18	0.00051	.	-0.33	6	.
Clc1ccccc1-c1ncnc2ccc(Br)cc12	10	-15	-1	0.9	-0.44	4	.
CCn1c(SCC(=O)Nc2ccccc2N2CCCCC2)nc2c1c(=O)n(C)c(=O)n2C	17	20	-0.2	0.8	.	38	0.074
O=C1c2ccc(Br)cc2C(=O)N1c1ccc(Cc2ccncc2)cc1	.	23	.	.	-0.045	-2	.
OCCOCCNc1ncnc2sc(-c3ccccc3)cc12	-3	4	-0.59	1	-1.8*	19	0.064*
O=C(O)c1cccc(CN2C(=O)S/C(=C/c3cccc([N+](=O)[O-])c3)C2=O)c1	.	.	-1.4	.	-12*	.	0.03*
CN(CC(=O)Nc1cc(S(=O)(=O)N2CCOCC2)ccc1Cl)C1CCS(=O)(=O)C1 (stereo not given)	-5	2	0.66	1.1	0.81	-4	.
Cc1ccc(C(c2nnnn2C(C)(C)C)N2CCN(C3CCCC3)CC2)cc1 (stereo not given)	1	-4	-0.2	1	-5*	5	0.073
COc1cc(-c2cc(-c3ccc(O)cc3)nc(N)c2C#N)ccc1O	.	5	-2	.	4.2*	34	0.089
O=c1c(/C=N/Nc2ccccc2)c(Sc2nnnn2-c2ccccc2)nc2ccccn12	21	18	-0.069	0.8	-3.7*	9	0.04*
CC(C)(C)c1cnnn1-c1ccc(C(=O)CCl)cc1	10	-2	0.16	0.9	.	69*	0.054*
COc1ccc(N2CCN(C(=O)CN(C3CCCCC3)S(C)(=O)=O)CC2)cc1	7	5	0.13	0.9	-0.42	-3	.
Cc1ccc(OCCCC(=O)NC(C)c2ccccc2)cc1 (stereo not given)	11	15	.	0.9	3.2*	11	0.092
CN1CCN(Cc2c(O)ccc3cc(-c4ccccn4)c(=O)oc23)CC1	8	-6	-0.22	0.9	-3.3*	17	0.059*
O=C1CCCN1CCCNCC(=O)N1c2ccccc2Sc2ccccc21	19	-37	-0.14	0.8	-0.74	1	.
COc1ccccc1Nc1nnc(C)c(=O)[nH]1	5	1	.	1	3*	3	0.077
SMILES	Diaphorase inh	WT yeast gro inh	KCC2 mod	Diaph act CS	ROMK mod	L major viab	ROMK retest
CN(C)S(=O)(=O)c1ccc(NC(=O)COC(=O)c2ccccn2)cc1	16	13	-0.0038	0.8	.	-7	.
O=C(Oc1cccnc1)c1ccc(Cl)c(Cl)c1	13	96*	1.9	0.9	-5.4*	-3	?
O=S(=O)(/N=C(/Sc1ccccc1)c1ccccc1)c1ccccc1	8	9	0.17	0.9	-2.8*	-4	0.05*
Cc1cc(C)n2nc(SCC#N)nc2n1	4	4	0.86	1	.	-3	.
Cc1cc(C)cc(OCc2ccc(C(=O)N3N=C(C(F)F)CC3(O)C(F)F)o2)c1 (stereo not given)	20	13	-0.47	0.8	3*	1	0.08
Clc1ccc(-n2nnnc2SCc2c(-c3ccccc3)nc3sccn23)cc1	26	28	0.93	0.7	.	30	.
Cc1cccc(NC(=S)N(CCN(C)C)Cc2cc3cc(C)cc(C)c3[nH]c2=O)c1	4	-2	-0.11	1	-4.9*	98*	0.06*
O=C1NN(c2ccccc2)C(=O)/C1=C\c1ccc(-c2cc([N+](=O)[O-])ccc2O)o1	80*	21	.	0.2	.	-11	0.054*
O=C(/C=C\Nc1ccc2c(c1)OCO2)c1ccc2c(c1)OCO2	12	6	.	0.9	.	-6	0.059*
COc1ccccc1N1CCN(C(=O)CSc2nnc3c4ccccc4nc(Cc4ccccc4)n23)CC1	19	17	-0.88	0.8	.	20	0.082
CCOC(=O)C(=O)Nc1ccc(F)cc1	3	-16	.	1	-0.52	-6	.
COc1ccc(-n2cccc2/C=C/[N+](=O)[O-])cc1	27	70*	-0.79	0.7	-5.5*	100*	0.041*
CSc1ccccc1Nc1ncnc(N)n1	.	.	0.5	.	.	.	.
Cc1ccccc1OCCN1C(=O)c2ccccc2C1=O	12	-5	-0.64	0.9	.	-8	.
COc1ccc(C(C[N+](=O)[O-])c2c(-c3ccccc3)cc3ccccn23)cc1 (stereo not given)	9	13	-0.44	0.9	-3.7*	100*	0.084
CC1CCCCC1NC(=O)CN1C(=O)c2cccc(N)c2C1=O (stereo not given)	-6	-12	-0.65	1.1	-3.7*	-1	0.056*
O=C(O)c1cccc(-c2ccc(/C=c3/sc4nc5ccccc5n4c3=O)o2)c1	.	.	-0.036	.	.	.	0.04*
CCOc1ccccc1C(=O)NC(CO)C(=O)O (stereo not given)	16	13	0.011	0.8	0.31	-4	.
COc1ccc(NC(=O)Nc2ccccc2F)cc1Cl	20	16	0.23	0.8	0.65	-4	.
CCn1cc(S(=O)(=O)N2CCN(Cc3cccc(Cl)c3)CC2)cn1	1	16	0.26	1	-0.26	1	.
COc1ccccc1OCCNC(=O)/C=C/c1ccc([N+](=O)[O-])cc1	17	9	-0.84	0.8	-0.79	5	.
